Data reported in ChEMBL document CHEMBL4680257, “Discovery of novel NF-кB inhibitor based on scaffold hopping: 1,4,5,6,7,8-hexahydropyrido[4,3-d]pyrimidine” (Eur J Med Chem, 2020).
The source made the active and inactive calls. No cut-off for these calls is given here.

Columns and labels:
[1] = tested on: HepG2; assay: Induction of apoptosis in human HepG2 cells assessed as late apoptotic cells at 1 uM incubated for 24 hrs by annexin V-FITC and PI staining based flow cytometry analysis (reference value: 4.8 %); format: functional
Procedure, shortened: (§1)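 Cells seeded at 2×10^5 per well and treated 24 h with 1.0, 2.0 or 4.0 µM, or DMSO. Harvested, washed twice in cold PBS, resuspended at 1×10^5 cells/mL in buffer. Stained with Annexin V-FITC plus propidium iodide for 15 min at room temperature in the dark, then analysed by flow cytometry.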

[2] = tested on: RAW264.7; assay: Inhibition of NF-kappaB in mouse RAW264.7 cells assessed as reduction in LPS-induced JNK phosphorylation at 1 to 4 uM incubated for 1 hr followed by LPS stimulation and measured after 30 mins by Western blot analysis; format: cell-based; conditions: dose 1-4 µM
Procedure, shortened: (§2)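 RAW264.7 incubated 1 h with compound (1.0, 2.0, 4.0 µM), then LPS 1.0 µg/mL for 30 min before extraction. Lysates blotted to nitrocellulose and probed overnight at 4 °C for total and phospho forms of p65, IκBα, Akt, ERK1/2, JNK and p38; secondary antibody 2 h at room temperature. ECL detection, normalized to GAPDH, mean ± SD of triplicate tests.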

[3] = tested on: HepG2; assay: Inhibition of NF-kappaB in human HepG2 cells assessed as reduction in TNFalpha-induced p65 nuclear translocation at 4 uM pretreated with TNFalpha for 15 mins followed by compound addition and measured after 2 hrs by DAPI staining based fluorescence microscopy; conditions: time 135.0 min
[4] = tested on: SMMC-7721; assay: Induction of apoptosis in human SMMC-7721 cells assessed as viable cells at 4 uM incubated for 24 hrs by annexin V-FITC and PI staining based flow cytometry analysis (reference value: 93.3 %); format: functional; conditions: read-out: Activity; procedure, shortened: as §1
[5] = tested on: HepG2; assay: Cytotoxicity against human HepG2 cells assessed as reduction in cell viability incubated for 24 hrs by MTT assay; format: functional, cell-based; conditions: HepG2, 24 h
Procedure, shortened: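 Cells kept at 37 °C in 5% CO₂. HepG2 grown in DMEM with 10% serum; HHL-5, LO2 and SMMC-7721 in 1640 medium with 10% serum. Seeded, grown 24 h, then exposed 24 h to 10, 5, 2.5, 1.25, 0.625 and 0.3125 µg/mL. MTT (5 mg/mL) added for 4 h at 37 °C; formazan dissolved in DMSO, OD read at 570 nm. IC50 averaged from three replicates.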

[6] = tested on: RAW264.7; assay: Inhibition of NF-kappaB in mouse RAW264.7 cells assessed as reduction in LPS-induced ERK phosphorylation at 1 to 4 uM incubated for 1 hr followed by LPS stimulation and measured after 30 mins by Western blot analysis; format: cell-based; conditions: dose 1-4 µM; procedure, shortened: as §2
[7] = tested on: HepG2; assay: Induction of apoptosis in human HepG2 cells assessed as increase in Bax expression incubated for 24 hrs by Western blot analysis; format: functional, cell-based; conditions: dose 1-4 µM
Procedure, shortened: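 HepG2 exposed to 1.0, 2.0 or 4.0 µM for 24 h. Lysates separated by electrophoresis and blotted onto nitrocellulose. Probed overnight at 4 °C with anti-Bcl-2, anti-BAX or anti-cleaved caspase-3, then 2 h at room temperature with anti-mouse/rabbit IgG. ECL detection, GAPDH as loading control; quantified from more than three separate experiments.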

[8] = tested on: RAW264.7; assay: Inhibition of NF-kappaB in mouse RAW264.7 cells assessed as reduction in LPS-induced IkappaBalpha phosphorylation incubated for 1 hr followed by LPS stimulation and measured after 30 mins by Western blot analysis; format: cell-based; conditions: dose 1-4 µM; procedure, shortened: as §2
[9] = tested on: HepG2; assay: Induction of apoptosis in human HepG2 cells assessed as viable cells at 1 uM incubated for 24 hrs by annexin V-FITC and PI staining based flow cytometry analysis (reference value: 94.2 %); format: functional; conditions: read-out: Activity; procedure, shortened: as §1
[10] = tested on: HepG2; assay: Inhibition of NF-kappaB in human HepG2 cells assessed as reduction in TNFalpha-induced p65 nuclear translocation at 4 uM pretreated with LPS for 15 mins followed by compound addition and measured after 2 hrs by DAPI staining based fluorescence microscopy; format: cell-based; conditions: time 135.0 min, in the assay text read “pretreated with TNF-alpha” for “pretreated with LPS”
Procedure, shortened: (§3)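 HepG2 exposed to TNF-α (10 ng/mL) for 15 min, then 4.0 µM compound for 2 h. Fixed at room temperature and blocked with 3% BSA. Anti-p65 (1:200) overnight at 4 °C, then secondary (1:200) for 30 min at room temperature. Nuclei stained with DAPI; p65 location imaged on a high-content fluorescence system. Repeated three times.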

[11] = tested on: RAW264.7; assay: Inhibition of NF-kappaB in mouse RAW264.7 cells assessed as reduction in LPS-induced p65 nuclear translocation at 4 uM pretreated with LPS for 15 mins followed by compound addition and measured after 2 hrs by DAPI staining based fluorescence microscopy; format: cell-based; conditions: time 135.0 min
Procedure, shortened: as §3, with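 “RAW264.7” for “HepG2”, “LPS (1 µg/mL)” for “TNF-α (10 ng/mL)”, “DAPI for 15 min;” for “DAPI; p65 location”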

[12] = tested on: RAW264.7; assay: Inhibition of NF-kappaB in mouse RAW264.7 cells assessed as reduction in LPS-induced Akt phosphorylation at 1 to 4 uM incubated for 1 hr followed by LPS stimulation and measured after 30 mins by Western blot analysis; format: cell-based; conditions: dose 1-4 µM; procedure, shortened: as §2

Cl.NC1=NC(c2cccc(F)c2)C2=C(N1)/C(=C/c1cccc(F)c1)CN(S(=O)(=O)c1ccc(C(F)(F)F)cc1)C2 (configuration not stated)
Activity [1]: 10.5%
inhibition [2]: Active
inhibition [3]: Active
viability at 4 µM [4]: 66.5%
IC50 [5]: 2.1 µM
inhibition [6]: Active
Activity [7]: Dose-dependent effect
inhibition [8]: Dose-dependent effect
viability at 1 µM [9]: 35.3%
inhibition [10]: Active
inhibition [11]: Active
inhibition [12]: Active
